The term EC50 denotes the concentration needed to bring the measured effect to its halfway point.

Calls of active or inactive are those of the source. The calls are words filed in the database; no cut-off is given here. Bounds are passed on as bounds.

For data set [1], the system named is S49. Briefly: Cytotoxicity against wild type mouse S49 cells assessed as growth inhibition after 72 hrs by trypan blue exclusion assay. The class given is functional, cell-based. The conditions noted are these: S49, 72 h. The gist of the method: (§1)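 S49 mouse T-lymphoma cells, pre-grown 24 h to keep growth exponential and asynchronous, were plated at 10^5 cells/mL in complete Dulbecco's modified Eagle medium. Agents were added in 30 mM NaHCO3. After 72 h at 37 °C, cells were counted by Coulter counter. Initial density was subtracted and growth expressed as a fraction of drug-free wells. EC50 was read from the percent-inhibition versus concentration plot, reported as mean ± SE. Trypan blue was used to check cytolysis.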

Data set [2] relates to S49. Kind of data set: Cytotoxicity against HGPRTase-deficient mouse S49 cells assessed as growth inhibition after 72 hrs by trypan blue exclusion assay. It counts as functional, cell-based. As to conditions: S49, 72 h. The gist of the method: as §1
Data set [3] relates to S49. Kind of data set: Cytotoxicity against wild type mouse S49 cells assessed as growth inhibition at 200 uM after 72 hrs by trypan blue exclusion assay. It counts as functional. As to conditions: S49, 72 h, read-out: GI. The gist of the method:
as §1

In data set [4] the test system is S49. Kind of data set: Cytotoxicity against wild type mouse S49 cells assessed as growth inhibition after 24 hrs by time-course study. The class given is functional, cell-based.
In data set [5] the test system is S49. Briefly: Cytotoxicity against HGPRTase- and protein kinase-deficient mouse S49 cells assessed as growth inhibition at 1 mM. The class given is functional, cell-based. The gist of the method: as §1
Data set [6] concerns S49. Briefly: Cytotoxicity against HGPRTase-deficient mouse S49 cells assessed as growth inhibition at 500 uM after 20 to 49 hrs by time-course study. It counts as functional, cell-based. The method in brief: (§2)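 Growth of HGPRTase-deficient S49 cells was followed over time with 0.5 mM agent, compared with drug-free cultures. The cAMP comparator was given with 0.2 mM theophylline.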

The subject of data set [7] is S49. Briefly: Cytotoxicity against HGPRTase-deficient mouse S49 cells assessed as growth inhibition at 500 uM after 20 to 49 hrs by time-course study in presence of theophylline. It counts as functional, cell-based. The gist of the method:
as §2

For data set [8], the system named is S49. Kind of data set: Cytotoxicity against HGPRTase-deficient mouse S49 cells assessed as growth inhibition at 100 uM after 72 hrs by trypan blue exclusion assay. It counts as functional, cell-based. The method in brief: as §1
Data set [9] is described as follows: Drug degradation in Eagle's medium containing 10 % heat-inactivated horse serum assessed as parent compound after 3 days by reverse-phase liquid chromatography. It counts as physicochemical. As to conditions: read-out: Stability. The method in brief:
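Agent at 0.5 mM was incubated without cells for 3 days at 37 °C in Dulbecco's modified Eagle medium with 10% heat-inactivated horse serum. Aliquots were diluted 5:1 with methanol, filtered (0.45 μm), and analysed by reverse-phase C18 LC.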

Data set [10] concerns S49. Kind of data set: Cytotoxicity against HGPRTase-deficient mouse S49 cells assessed as growth inhibition in presence of 4-(3-butoxy-4-methoxybenzyl)-2-imidazolone.
In data set [11] the test system is S49. Briefly: Cytotoxicity against HGPRTase-, protein kinase- and phosphodiesterase-deficient mouse S49 cells assessed as growth inhibition. The class given is functional, cell-based. The method in brief:
as §1

For data set [12], the system named is S49. Kind of data set: Cytotoxicity against HGPRTase-deficient mouse S49 cells assessed as growth inhibition in presence of theophylline.
Data set [13] concerns S49. Briefly: Cytotoxicity against HGPRTase-deficient mouse S49 cells assessed as growth inhibition at 1000 uM after 72 hrs by trypan blue exclusion assay. It counts as functional, cell-based. The method in brief: as §1
Data set [14] concerns S49. Kind of data set: Cytotoxicity against HGPRTase- and protein kinase-deficient mouse S49 cells assessed as growth inhibition. The class given is functional, cell-based. The gist of the method:
as §1

Turning to `OC[C@H]1O[C@@H](n2cnc3c(S)ncnc32)[C@H](O)[C@@H]1O` [THIOINOSINE], the values for the EC50 in the data set on S49 [1] and with S49 [2] were 0.25 µM and 400 µM, respectively.

Consider `O=P1(O)OC[C@H]2O[C@@H](n3cnc4c(=S)[nH]cnc43)[C@H](O)[C@@H]2O1`, for which the EC50 in the data set with S49 [1] was 200 µM; in the data set with S49 [2], over 1000 µM. In the data set on S49 [3], the inhibition of growth at 200 µM is 40%.

Consider `CC(C)(C)C(=O)O[C@@H]1[C@@H]2OP(=O)(O)OC[C@H]2O[C@H]1n1cnc2c(=S)[nH]cnc21`, for which the half-maximal effective concentration (EC50) was 33 µM in the data set with S49 [1] and 237 µM in the data set with S49 [2].

In the case of `CCCCCCCCCCCCCCCCCCCCCC(=O)O[C@@H]1[C@@H]2OP(=O)(O)OC[C@H]2O[C@H]1n1cnc2c(=S)[nH]cnc21`, the EC50 with S49 [2] worked out at 120 µM.

As for `CC(=O)O[C@@H]1[C@@H]2OP(=O)(O)OC[C@H]2O[C@H]1n1cnc2c(=S)[nH]cnc21`, the EC50 in the data set with S49 [1] came to 210 µM; with S49 [2], 655 µM.

For `Sc1ncnc2nc[nH]c12` [MERCAPTOPURINE ANHYDROUS], the “growth inhibition (GI)” value in the data set with S49 [4] is “Active”. The EC50 with S49 [1] was 8 µM; in the data set on S49 [2] it was over 1000 µM.

`CC(C)C(=O)O[C@@H]1[C@@H]2OP(=O)(O)OC[C@H]2O[C@H]1n1cnc2c(=S)[nH]cnc21`: the results for the EC50 with S49 [1] and with S49 [2] were 23 µM and 479 µM, respectively.

Regarding `CCCC(=O)O[C@@H]1[C@@H]2OP(=O)(O)OC[C@H]2O[C@H]1n1cnc2c(N)ncnc21`, the “growth inhibition (GI)” value with S49 [5] is “inactive”.

As for `CCCC(=O)Nc1ncnc2c1ncn2[C@@H]1O[C@@H]2COP(=O)(O)O[C@H]2[C@H]1OC(=O)CCC`, the “growth inhibition (GI)” value in the data set with S49 [6] and in the data set on S49 [7] was “Active” throughout.

For the compound `CCCCCCCCCCCC(=O)O`, in the data set on S49 [8], the “growth inhibition (GI)” value was “inactive”.

Consider `CCCCCCCCCCCCCCCC(=O)O[C@@H]1[C@@H]2OP(=O)(O)OC[C@H]2O[C@H]1n1cnc2c(=S)[nH]cnc21`, for which the remaining at 72 h in data set [9] worked out at 20%. The EC50 turned out to be 6 µM with S49 [1] and 65 µM with S49 [2]. For the same compound, the “growth inhibition (GI)” value in the data set with S49 [10], in the data set on S49 [11] and with S49 [12] was “Active” in each case.

For `CCCCCCCCCCCC(=O)O[C@@H]1[C@@H]2OP(=O)(O)OC[C@H]2O[C@H]1n1cnc2c(=S)[nH]cnc21`, the EC50 was found to be 10 µM with S49 [1] and 109 µM with S49 [2].

Turning to `CCCCCC(=O)O` [HEXANOATE], the EC50 in the data set with S49 [2] is over 1000 µM.

With `CC(C)C(=O)O`, the “growth inhibition (GI)” value in the data set on S49 [13] is “inactive”.

With `CCCCCCCCCCCCCCCC(=O)O` [PALMITIC ACID], the EC50 with S49 [2] came out at 500 µM.

`CCCCCC(=O)O[C@@H]1[C@@H]2OP(=O)(O)OC[C@H]2O[C@H]1n1cnc2c(=S)[nH]cnc21`: the EC50 in the data set with S49 [1] was found to be 10 µM; with S49 [2] it was 210 µM.

In the case of `CCCC(=O)O[C@@H]1[C@@H]2OP(=O)(O)OC[C@H]2O[C@H]1n1cnc2c(=S)[nH]cnc21`, the half-maximal effective concentration (EC50) with S49 [1] was found to be 137 µM; in the data set with S49 [2], 426 µM; in the data set with S49 [14], 250 µM.

These data come from ChEMBL document CHEMBL3227959, “2'-O-Acyl-6-thioinosine cyclic 3',5'-phosphates as prodrugs of thioinosinic acid” (J Med Chem, 1979).
